Experimental data from ChEMBL document CHEMBL4732112, “Synthesis and in vitro evaluation of novel spiroketopyrazoles as acetyl-CoA carboxylase inhibitors and potential antitumor agents” (Eur J Med Chem, 2021).

Columns and labels:
Acetyl-CoA carboxylase 1 [1] = biological target: T1, Acetyl-CoA carboxylase 1 (Homo sapiens, UniProt Q13085); assay: Inhibition of recombinant human C-terminal His-tagged ACC1 (1 to 2383 residues) expressed in baculovirus infected Sf9 insect cells at 5 uM preincubated for 15 mins followed by substrate addition and measured after 60 mins by ADP-glo luminescence assay relative to control
Acetyl-CoA carboxylase 1 [2] = biological target: T1, Acetyl-CoA carboxylase 1; assay: Inhibition of recombinant human C-terminal His-tagged ACC1 (1 to 2383 residues) expressed in baculovirus infected Sf9 insect cells at 0.1 uM preincubated for 15 mins followed by substrate addition and measured after 60 mins by ADP-glo luminescence assay relative to control
Acetyl-CoA carboxylase 1 [3] = biological target: T1, Acetyl-CoA carboxylase 1; assay: Inhibition of recombinant human C-terminal His-tagged ACC1 (1 to 2383 residues) expressed in baculovirus infected Sf9 insect cells preincubated for 15 mins followed by substrate addition and measured after 60 mins by ADP-glo luminescence assay
How it was run: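 Recombinant ACC1 in assay buffer preincubated with inhibitor in DMSO for 15 min at room temperature. Reaction started with substrate mixture and run 60 min at room temperature. Stopped with ADP-Glo reagent for 40 min, then detection reagent for 40 min to convert ADP to ATP, read by luminescence. Mean of two independent experiments.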

A549 = assay: Antiproliferative activity against human A549 cells assessed as cell growth inhibition after 72 hrs by MTT assay; format: functional, cell-based; settings: A549, 72 h
How it was run: (§1)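 HepG2, A549 or MDA-MB-231 cells grown in DMEM with 10% FBS and penicillin/streptomycin at 37 °C, 5% CO2. Seeded at 3×10^3 per well, left 24 h, then exposed to a range of concentrations for 72 h. MTT added for 4 h, formazan dissolved in DMSO, absorbance read at 550 nm. Mean ± SD, n=3.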

HepG2 = assay: Antiproliferative activity against human HepG2 cells assessed as cell growth inhibition after 72 hrs by MTT assay; format: functional, cell-based; settings: HepG2, 72 h; how it was run: as §1
MDA-MB-231 = assay: Antiproliferative activity against human MDA-MB-231 cells assessed as cell growth inhibition after 72 hrs by MTT assay; format: functional, cell-based; settings: MDA-MB-231, 72 h; how it was run: as §1
[4] = Cytotoxicity against HUVEC assessed as cell viability at 100 uM after 72 hrs by MTT assay relative to control; format: cell-based; settings: human, HUVEC cells, read-out: Activity
How it was run: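 HUVEC kept in RPMI 1640 with 10% FBS at 37 °C, 5% CO2. Seeded at 3×10^3 per well and treated at 100 µM for 72 h after 24 h attachment. Viability by MTT with absorbance at 550 nm, as percent of control. Mean ± SD, n=3.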

Compound | inhibition (Acetyl-CoA carboxylase 1 [1]) | inhibition (Acetyl-CoA carboxylase 1 [2]) | IC50 (Acetyl-CoA carboxylase 1 [3]) | IC50 (A549) | IC50 (HepG2) | IC50 (MDA-MB-231) | viability at 72 h, 100 µM [4]
CC(C)(C)n1cc2c(n1)C(=O)CC1(CCN(C(=O)c3cc(-c4ccccn4)nc4ccccc34)CC1)O2 | 103% | 84% | 13.8 nM | 7720 nM | 1500 nM | 8100 nM | 104%
CC(C)Oc1cc(C(=O)N2CCC3(CC2)CC(=O)c2nn(C(C)(C)C)cc2O3)c2ccccc2n1 | 99.4% | 68% | > 20 nM | > 10000 nM | 3150 nM | > 10000 nM | 102%
CN(C)c1ccc(-c2cc(C(=O)N3CCC4(CC3)CC(=O)c3nn(C(C)(C)C)cc3O4)c3ccccc3n2)cc1 | 99.6% | 96.4% | 2.72 nM | 1150 nM | 1730 nM | > 10000 nM | 91.3%
COc1ccc(-c2cc(C(=O)N3CCC4(CC3)CC(=O)c3nn(C(C)(C)C)cc3O4)c3ccccc3n2)cc1OC | 102% | 95.6% | 3.57 nM | 2030 nM | 1560 nM | 7130 nM | 93.7%
CC(C)(C)n1cc2c(n1)C(=O)CC1(CCN(C(=O)c3cc(-c4ccc(Br)cc4)nc4ccccc34)CC1)O2 | 102% | 93.2% | 5.67 nM | 9300 nM | 820 nM | > 10000 nM | 84.1%
CC(C)(C)n1cc2c(n1)C(=O)CC1(CCN(C(=O)c3cc(-c4ccccc4Cl)nc4ccccc34)CC1)O2 | 94.4% | 43.6% | > 100 nM | 2180 nM | > 10000 nM | > 10000 nM | 103%
CC(C)(C)n1cc2c(n1)C(=O)CC1(CCN(C(=O)c3cc(-c4ccc(F)cc4)nc4ccccc34)CC1)O2 | 100% | 87.3% | 9.4 nM | 5770 nM | 2930 nM | > 10000 nM | 98.7%
Cc1ccccc1-c1cc(C(=O)N2CCC3(CC2)CC(=O)c2nn(C(C)(C)C)cc2O3)c2ccccc2n1 | 95.5% | 41.8% | > 100 nM | 1880 nM | > 10000 nM | > 10000 nM | 38.6%
CC(C)(C)n1cc2c(n1)C(=O)CC1(CCN(C(=O)c3cc(N4CCNCC4)nc4ccccc34)CC1)O2 | 97.6% | 59.6% | > 20 nM | > 10000 nM | 8570 nM | 4200 nM | 102%
CC(C)(C)n1cc2c(n1)C(=O)CC1(CCN(C(=O)c3ccc4[nH]ncc4c3)CC1)O2 | 101% | 82.5% |  | 3520 nM | 1880 nM | 5930 nM | 101%
CCOc1cc(C(=O)N2CCC3(CC2)CC(=O)c2nn(C(C)(C)C)cc2O3)c2ccccc2n1 | 93.9% | 38.4% | > 100 nM | > 10000 nM | > 10000 nM | > 10000 nM | 96.1%
